Calls of active or inactive are those of the source. The calls are words filed in the database; no cut-off is given here.
Tests used:
[1] = Selectivity ratio of PKCgamma C1A domain over PKCgamma C1A P11dfP mutant
[2] = molecular target: T1, Protein kinase C gamma type (Homo sapiens, UniProt P05129); assay: Displacement of [3H]PDBu from PKCgamma C1A domain
Outline: (§1)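 [3H]PDBu (20 nM, 16.3 Ci/mmol) competition binding with synthetic PKC C1 peptides (10–40 nM) in 50 mM Tris-maleate pH 7.4 at 4 °C, with 50 µg/mL phosphatidylserine, 3 mg/mL bovine γ-globulin and varied inhibitor concentrations. IC50 is the concentration giving 50% inhibition of specific binding. Ki derived by the Sharkey–Blumberg method. SD from at least two separate experiments.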

[3] = molecular target: Protein kinase C delta type (Homo sapiens, UniProt Q05655); assay: Displacement of [3H]PDBu from PKCdelta C1B domain; outline: as §1
[4] = Displacement of [3H]PDBu from PKCdelta C1B P11dfP mutant; outline: as §1
[5] = Displacement of [3H]PDBu from PKCgamma C1A P11dfP mutant; outline: as §1
[6] = Selectivity ratio of PKCdelta C1B domain over PKCdelta C1B P11dfP mutant
[7] = molecular target: T2, Protein kinase C beta type (Homo sapiens, UniProt P05771); assay: Displacement of [3H]PDBu from PKCbeta C1A domain at 10 uM
Outline: (§2)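 Competition for specific [3H]PDBu (20 nM, 16.3 Ci/mmol) binding to C1 peptide (10–40 nM) was tested with a single 10 µM competitor. The buffer was 50 mM Tris-maleate (pH 7.4 at 4 °C) with 50 µg/mL dioleoylphosphatidylserine and 3 mg/mL bovine γ-globulin.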
Target sequence in this assay (P05771 2-671 limits assumed): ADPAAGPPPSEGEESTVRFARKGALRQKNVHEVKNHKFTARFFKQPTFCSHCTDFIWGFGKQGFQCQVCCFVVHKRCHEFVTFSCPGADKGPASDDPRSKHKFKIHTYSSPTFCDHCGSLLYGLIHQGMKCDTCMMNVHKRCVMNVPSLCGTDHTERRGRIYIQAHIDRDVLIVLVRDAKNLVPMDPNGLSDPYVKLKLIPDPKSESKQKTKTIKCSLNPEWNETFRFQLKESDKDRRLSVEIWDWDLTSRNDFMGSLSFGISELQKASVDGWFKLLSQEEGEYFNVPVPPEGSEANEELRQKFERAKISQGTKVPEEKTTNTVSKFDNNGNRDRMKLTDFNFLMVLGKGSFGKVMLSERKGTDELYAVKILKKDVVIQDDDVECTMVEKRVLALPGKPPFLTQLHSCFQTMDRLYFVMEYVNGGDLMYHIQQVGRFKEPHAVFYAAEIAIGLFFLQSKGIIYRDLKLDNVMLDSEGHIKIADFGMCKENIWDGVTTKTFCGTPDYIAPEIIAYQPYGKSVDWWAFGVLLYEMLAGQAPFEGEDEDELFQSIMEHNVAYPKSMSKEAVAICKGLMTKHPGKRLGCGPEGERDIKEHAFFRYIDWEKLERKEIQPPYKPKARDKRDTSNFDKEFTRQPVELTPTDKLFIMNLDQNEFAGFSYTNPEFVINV

[8] = molecular target: T2, Protein kinase C beta type; assay: Displacement of [3H]PDBu from PKCbeta C1B domain at 10 uM; outline: as §2
Target sequence in this assay (P05771 2-671 limits assumed): as above

[9] = molecular target: T3, Protein kinase C alpha type (Homo sapiens, UniProt P17252); assay: Displacement of [3H]PDBu from PKCalpha C1A domain; outline: as §1
[10] = molecular target: T2, Protein kinase C beta type; assay: Displacement of [3H]PDBu from PKCbeta C1A domain; outline: as §1
Target sequence in this assay (P05771 whole entry, the tested form may be a part): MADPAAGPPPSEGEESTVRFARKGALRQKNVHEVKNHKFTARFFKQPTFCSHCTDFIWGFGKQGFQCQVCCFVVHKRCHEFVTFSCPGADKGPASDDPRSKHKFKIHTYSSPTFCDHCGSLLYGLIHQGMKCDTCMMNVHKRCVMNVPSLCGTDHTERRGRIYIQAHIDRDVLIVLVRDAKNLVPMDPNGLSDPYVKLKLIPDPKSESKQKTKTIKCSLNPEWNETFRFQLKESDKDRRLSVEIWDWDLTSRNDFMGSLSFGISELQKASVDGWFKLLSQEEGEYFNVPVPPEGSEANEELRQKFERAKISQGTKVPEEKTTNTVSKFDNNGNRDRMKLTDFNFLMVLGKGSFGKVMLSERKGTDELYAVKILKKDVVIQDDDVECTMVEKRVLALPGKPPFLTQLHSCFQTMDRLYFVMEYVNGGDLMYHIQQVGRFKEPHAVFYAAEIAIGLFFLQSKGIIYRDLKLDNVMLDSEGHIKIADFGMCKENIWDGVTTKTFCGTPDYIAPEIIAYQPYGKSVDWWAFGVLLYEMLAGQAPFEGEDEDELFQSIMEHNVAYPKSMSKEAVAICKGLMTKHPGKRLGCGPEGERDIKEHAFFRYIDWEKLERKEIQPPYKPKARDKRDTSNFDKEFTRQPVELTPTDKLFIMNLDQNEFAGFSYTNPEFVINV

[11] = molecular target: T1, Protein kinase C gamma type; assay: Displacement of [3H]PDBu from PKCgamma C1B domain; outline: as §1
[12] = molecular target: T3, Protein kinase C alpha type; assay: Displacement of [3H]PDBu from PKCalpha C1B domain; outline: as §1
[13] = molecular target: Protein kinase C eta type (Homo sapiens, UniProt P24723); assay: Displacement of [3H]PDBu from PKCeta C1B domain
Outline: (§3)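 Synthetic PKC C1 peptides (10–40 nM; about 3 nM properly folded, estimated from earlier Scatchard Bmax) were incubated with 20 nM [3H]PDBu (16.3 Ci/mmol) in 50 mM Tris-maleate (pH 7.4 at 4 °C). The mix also held 50 µg/mL 1,2-dioleoyl-sn-glycero-3-phospho-L-serine, 3 mg/mL bovine γ-globulin and varied inhibitor. IC50 came from probit analysis and Ki from the Sharkey–Blumberg method.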

[14] = molecular target: Protein kinase C theta type (Homo sapiens, UniProt Q04759); assay: Displacement of [3H]PDBu from PKCtheta C1B domain; outline: as §3
[15] = molecular target: T2, Protein kinase C beta type; assay: Displacement of [3H]PDBu from PKCbeta C1B domain; outline: as §1
Target sequence in this assay (P05771 whole entry, the tested form may be a part): as above

[16] = molecular target: T4, Protein kinase C epsilon type (Homo sapiens, UniProt Q02156); assay: Displacement of [3H]PDBu from PKCepsilon C1B domain; outline: as §3
T4 sequence (Q02156 whole entry): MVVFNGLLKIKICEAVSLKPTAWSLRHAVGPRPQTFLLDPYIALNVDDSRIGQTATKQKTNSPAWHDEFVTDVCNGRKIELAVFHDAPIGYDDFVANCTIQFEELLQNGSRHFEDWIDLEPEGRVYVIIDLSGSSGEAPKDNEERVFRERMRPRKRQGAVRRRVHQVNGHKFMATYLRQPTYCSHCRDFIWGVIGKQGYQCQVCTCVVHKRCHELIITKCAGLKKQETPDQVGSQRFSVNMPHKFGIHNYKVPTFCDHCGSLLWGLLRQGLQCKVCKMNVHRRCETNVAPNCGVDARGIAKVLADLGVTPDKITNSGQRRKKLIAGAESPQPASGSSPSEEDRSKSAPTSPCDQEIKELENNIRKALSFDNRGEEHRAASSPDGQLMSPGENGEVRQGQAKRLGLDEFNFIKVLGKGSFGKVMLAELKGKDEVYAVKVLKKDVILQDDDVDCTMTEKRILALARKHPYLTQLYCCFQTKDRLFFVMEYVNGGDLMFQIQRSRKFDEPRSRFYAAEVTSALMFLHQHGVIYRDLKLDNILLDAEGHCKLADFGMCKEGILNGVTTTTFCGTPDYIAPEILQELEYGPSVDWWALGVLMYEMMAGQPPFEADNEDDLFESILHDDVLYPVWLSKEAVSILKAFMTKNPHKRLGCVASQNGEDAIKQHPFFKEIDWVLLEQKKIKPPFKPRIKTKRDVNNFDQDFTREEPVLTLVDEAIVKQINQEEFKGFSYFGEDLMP

Sequence of Protein kinase C delta type (Q05655 whole entry, the tested form may be a part): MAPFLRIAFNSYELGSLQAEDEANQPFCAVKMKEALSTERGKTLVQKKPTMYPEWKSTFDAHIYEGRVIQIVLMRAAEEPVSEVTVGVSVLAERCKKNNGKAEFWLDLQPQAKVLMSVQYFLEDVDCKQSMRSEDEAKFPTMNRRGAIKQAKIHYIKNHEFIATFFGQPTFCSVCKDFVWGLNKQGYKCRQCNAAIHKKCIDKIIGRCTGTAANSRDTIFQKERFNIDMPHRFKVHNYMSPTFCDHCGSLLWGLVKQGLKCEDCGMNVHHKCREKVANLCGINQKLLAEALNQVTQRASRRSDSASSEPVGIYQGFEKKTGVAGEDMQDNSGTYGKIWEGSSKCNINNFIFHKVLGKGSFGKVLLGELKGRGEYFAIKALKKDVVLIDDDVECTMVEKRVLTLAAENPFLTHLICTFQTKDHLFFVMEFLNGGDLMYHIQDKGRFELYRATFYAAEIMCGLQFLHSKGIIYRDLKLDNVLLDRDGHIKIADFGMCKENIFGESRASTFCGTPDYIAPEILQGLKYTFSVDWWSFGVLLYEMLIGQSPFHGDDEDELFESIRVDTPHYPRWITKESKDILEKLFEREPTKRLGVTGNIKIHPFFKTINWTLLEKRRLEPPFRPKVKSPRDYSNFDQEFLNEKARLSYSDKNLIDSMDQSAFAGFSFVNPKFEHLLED
Sequence of Protein kinase C theta type (Q04759 whole entry, the tested form may be a part): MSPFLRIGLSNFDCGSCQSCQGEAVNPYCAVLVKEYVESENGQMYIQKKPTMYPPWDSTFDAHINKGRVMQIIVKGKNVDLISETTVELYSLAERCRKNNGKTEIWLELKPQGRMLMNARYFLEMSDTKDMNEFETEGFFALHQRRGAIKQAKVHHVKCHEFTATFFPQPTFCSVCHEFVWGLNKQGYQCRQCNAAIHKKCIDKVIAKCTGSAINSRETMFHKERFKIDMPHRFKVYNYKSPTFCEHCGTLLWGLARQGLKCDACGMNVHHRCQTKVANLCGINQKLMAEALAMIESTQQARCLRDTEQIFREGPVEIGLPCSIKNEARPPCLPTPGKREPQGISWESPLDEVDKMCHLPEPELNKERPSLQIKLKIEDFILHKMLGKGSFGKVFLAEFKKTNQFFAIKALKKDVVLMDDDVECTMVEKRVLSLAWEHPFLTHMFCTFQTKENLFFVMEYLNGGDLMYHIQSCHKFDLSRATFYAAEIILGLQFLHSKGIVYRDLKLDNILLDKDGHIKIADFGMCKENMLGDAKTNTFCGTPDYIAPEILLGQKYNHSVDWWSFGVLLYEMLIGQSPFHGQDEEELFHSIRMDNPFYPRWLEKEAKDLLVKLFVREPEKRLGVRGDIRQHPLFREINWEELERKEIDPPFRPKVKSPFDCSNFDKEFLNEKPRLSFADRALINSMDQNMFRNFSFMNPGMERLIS
Sequence of Protein kinase C eta type (P24723 whole entry, the tested form may be a part): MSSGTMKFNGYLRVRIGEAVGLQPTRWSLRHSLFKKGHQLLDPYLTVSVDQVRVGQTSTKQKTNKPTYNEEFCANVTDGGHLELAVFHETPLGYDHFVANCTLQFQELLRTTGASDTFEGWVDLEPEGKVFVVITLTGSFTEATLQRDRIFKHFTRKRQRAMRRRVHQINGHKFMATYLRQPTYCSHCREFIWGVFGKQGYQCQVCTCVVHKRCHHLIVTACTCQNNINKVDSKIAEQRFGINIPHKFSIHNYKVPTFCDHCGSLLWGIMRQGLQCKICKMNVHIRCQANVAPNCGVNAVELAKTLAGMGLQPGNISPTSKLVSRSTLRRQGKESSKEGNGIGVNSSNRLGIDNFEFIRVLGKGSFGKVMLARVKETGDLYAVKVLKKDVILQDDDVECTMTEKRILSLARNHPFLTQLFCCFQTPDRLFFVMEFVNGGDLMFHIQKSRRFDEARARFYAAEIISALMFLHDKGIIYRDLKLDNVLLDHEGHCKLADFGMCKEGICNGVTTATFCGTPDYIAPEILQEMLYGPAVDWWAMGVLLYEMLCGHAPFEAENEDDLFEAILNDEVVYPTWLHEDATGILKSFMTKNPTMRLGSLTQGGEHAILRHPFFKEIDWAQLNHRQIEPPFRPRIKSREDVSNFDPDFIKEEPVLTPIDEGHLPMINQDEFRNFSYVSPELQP

Activity [7] | Activity [8] | SMILES | Ratio Ki [1] | Ki [2] [nM] | Ki [3] [nM] | Ki [4] [nM] | Ki [5] [nM] | Ratio Ki [6] | Ki [9] [nM] | Ki [10] [nM] | Ki [11] [nM] | Ki [12] [nM] | Ki [13] [nM] | Ki [14] [nM] | Ki [15] [nM] | Ki [16] [nM]
 |  | CC(C)[C@H]1C(=O)N[C@H](CO)Cc2ccccc2N1C | 0.8 | 3100 | 410 | 436 | 2500 | 1.1 |  |  |  |  |  |  |  | 
inactive | inactive | CCCCCCn1c(Br)c2c3c(cccc31)N(C)[C@@H](C(C)C)C(=O)N[C@H](CO)CC2 |  |  |  |  |  |  |  |  |  |  |  |  |  | 
 |  | CC(C)[C@H]1C(=O)N[C@H](CO)Cc2c[nH]c3cccc(c23)N1C [INDOLACTUM] | 7.8 | 89 | 11 | 130 | 690 | 11.8 | 21 | 19 | 59 |  |  |  |  | 
 |  | CCCCCCn1cc2c3c(cccc31)N(C)[C@@H](C(C)C)C(=O)N[C@H](CO)CC2 | 1.3 | 11000 | 15 | 120 | 14000 | 8 | 6700 | 9200 | 420 | > 10000 | 25 | 12 | 440 | 29
 |  | CCCCCCn1cc2c3c(cccc31)N(C)[C@@H](C(C)C)C(=O)N[C@H](CO)C2 | 4.7 | 15 | 0.46 | 3.7 | 71 | 8 | 5.8 | 9.8 | 39 | 43 | 0.34 | 1.4 | 11 | 0.47
inactive | inactive | CCCCCCn1cc2c3c(c(Cl)ccc31)N(C)[C@@H](C(C)C)C(=O)N[C@H](CO)CC2 |  |  |  |  |  |  |  |  |  |  |  |  |  | 

Source: ChEMBL document CHEMBL1140701, “Synthesis, conformational analysis, and biological evaluation of 1-hexylindolactam-V10 as a selective activator for novel protein kinase C isozymes” (J Med Chem, 2008)
